Reference: ChEMBL document CHEMBL3407457, “Microwave-assisted synthesis of certain pyrrolylpyridines, some derived ring systems and their evaluation as anticancer and antioxidant agents” (Eur J Med Chem, 2015)
The source made the active and inactive calls. The calls are words filed in the database; no cut-off is given here.

Tests used:
[1] = (§1) Growth inhibition of human EKVX cells at 10 uM after 48 hrs by sulforhodamine B assay; assay type: functional; settings: read-out: GI
How it was run: (§2)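 NCI-60 primary screen: cells given a single 10 µM dose under 48 h continuous exposure. Growth/viability estimated by sulforhodamine B protein assay. Reported as percent growth of treated cells (mean graph), expressed as percent growth inhibition.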

[2] = Growth inhibition of human HOP92 cells at 10 uM after 48 hrs by sulforhodamine B assay; assay type: functional; settings: HOP-92, 48 h, read-out: GI; how it was run: as §2
[3] = system: NCI-H522; test: Growth inhibition of human NCI-H522 cells at 10 uM after 48 hrs by sulforhodamine B assay; assay type: functional; settings: NCI-H522, 48 h, read-out: GI; how it was run: as §2
[4] = (§3) Growth inhibition of human HCT116 cells at 10 uM after 48 hrs by sulforhodamine B assay; assay type: functional; settings: HCT-116, 48 h, read-out: GI; how it was run: as §2
[5] = Growth inhibition of human HCT15 cells at 10 uM after 48 hrs by sulforhodamine B assay; assay type: functional; settings: HCT-15, 48 h, read-out: GI; how it was run: as §2
[6] = (§4) Growth inhibition of human Hs 578T cells at 10 uM after 48 hrs by sulforhodamine B assay; assay type: functional; settings: read-out: GI; how it was run: as §2
[7] = system: MDA-MB-468; test: Growth inhibition of human MDA-MB-468 cells at 10 uM after 48 hrs by sulforhodamine B assay; assay type: functional; settings: for inhibition of growth at 10 µM: MDA-MB-468, 48 h, read-out: GI; how it was run: as §2
[8] = system: T47D; test: Growth inhibition of human T47D cells at 10 uM after 48 hrs by sulforhodamine B assay; assay type: functional; settings: read-out: GI; how it was run: as §2
[9] = system: IGROV-1; test: Growth inhibition of human IGROV1 cells at 10 uM after 48 hrs by sulforhodamine B assay; assay type: functional; settings: IGROV-1, 48 h, read-out: GI; how it was run: as §2
[10] = system: OVCAR-4; test: (§5) Growth inhibition of human OVCAR4 cells at 10 uM after 48 hrs by sulforhodamine B assay; assay type: functional; how it was run: as §2
[11] = system: CCRF-CEM; test: Growth inhibition of human CCRF-CEM cells at 10 uM after 48 hrs by sulforhodamine B assay; assay type: functional; settings: read-out: GI; how it was run: as §2
[12] = system: HL-60(TB); test: Growth inhibition of human HL-60(TB) cells at 10 uM after 48 hrs by sulforhodamine B assay; assay type: functional; settings: for inhibition of growth at 10 µM: HL-60, 48 h, read-out: GI
How it was run: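 NCI-60 one-dose primary screen, HL-60(TB) within the leukemia subpanel. Single 10 µM concentration, 48 h continuous exposure. Growth estimated by sulforhodamine B protein assay. Percent growth of treated cells expressed as percentage growth inhibition (GI%).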

[13] = system: K562; test: Growth inhibition of human K562 cells at 10 uM after 48 hrs by sulforhodamine B assay; assay type: functional; settings: K562, 48 h, read-out: GI; how it was run: as §2
[14] = Growth inhibition of human MOLT4 cells at 10 uM after 48 hrs by sulforhodamine B assay; assay type: functional; settings: MOLT-4, 48 h, read-out: GI; how it was run: as §2
[15] = Growth inhibition of human RPMI8226 cells at 10 uM after 48 hrs by sulforhodamine B assay; assay type: functional; settings: RPMI-8226, 48 h, read-out: GI; how it was run: as §2
[16] = system: A498; test: Growth inhibition of human A498 cells at 10 uM after 48 hrs by sulforhodamine B assay; assay type: functional; settings: A498, 48 h, read-out: GI; how it was run: as §2
[17] = system: ACHN; test: Growth inhibition of human ACHN cells at 10 uM after 48 hrs by sulforhodamine B assay; assay type: functional; settings: for inhibition of growth at 10 µM: read-out: GI; how it was run: as §2
[18] = system: CAKI-1; test: Growth inhibition of human CAKI-1 cells at 10 uM after 48 hrs by sulforhodamine B assay; assay type: functional; settings: for inhibition of growth at 10 µM: CAKI-1, 48 h, read-out: GI; how it was run: as §2
[19] = (§6) Growth inhibition of human UO31 cells at 10 uM after 48 hrs by sulforhodamine B assay; assay type: functional; settings: UO-31, 48 h, read-out: GI; how it was run: as §2
[20] = system: LOX IMVI; test: (§7) Growth inhibition of human LOXIMVI cells at 10 uM after 48 hrs by sulforhodamine B assay; assay type: functional; how it was run: as §2
[21] = system: SK-MEL-5; test: Growth inhibition of human SK-MEL-5 cells at 10 uM after 48 hrs by sulforhodamine B assay; assay type: functional; settings: SK-MEL-5, 48 h, read-out: GI; how it was run: as §2
[22] = Growth inhibition of human UACC62 cells at 10 uM after 48 hrs by sulforhodamine B assay; assay type: functional; settings: UACC-62, 48 h, read-out: GI; how it was run: as §2
[23] = Growth inhibition of human PC3 cells at 10 uM after 48 hrs by sulforhodamine B assay; assay type: functional; settings: PC-3, 48 h, read-out: GI; how it was run: as §2
[24] = system: SNB-75; test: Growth inhibition of human SNB75 cells at 10 uM after 48 hrs by sulforhodamine B assay; assay type: functional; settings: for inhibition of growth at 10 µM: SNB-75, 48 h, read-out: GI; how it was run: as §2
[25] = system: U-251; test: Growth inhibition of human U251 cells at 10 uM after 48 hrs by sulforhodamine B assay; assay type: functional; how it was run: as §2
[26] = Antioxidant activity assessed as DPPH radical scavenging activity at 10^-4 M incubated for 30 mins by spectrophotometry; assay type: physicochemical; settings: 0.5 h, 100 µM
How it was run: (§8)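 Compound at 10^-3 or 10^-4 M mixed with methanolic DPPH (0.1 mL of 1 mM stock; 3 mL total volume), shaken, kept in the dark 30 min at room temperature. Absorbance read at 517 nm. Scavenging (%) = (A_control − A_sample)/A_control × 100, where the control is DPPH in methanol alone. BHT served as reference antioxidant. Triplicate, mean ± SD of three independent experiments.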

[27] = Antioxidant activity assessed as DPPH radical scavenging activity at 10^-3 M incubated for 30 mins by spectrophotometry; assay type: physicochemical; settings: 0.5 h, 1000 µM; how it was run: as §8
[28] = as §5; assay type: functional; settings: OVCAR-4, 48 h, read-out: GI; how it was run: as §2
[29] = as §7; assay type: functional; settings: LOX IMVI, read-out: GI; how it was run: as §2
[30] = system: EKVX; test: as §1; assay type: functional; how it was run: as §2
[31] = system: HCT-116; test: as §3; assay type: functional; how it was run: as §2
[32] = system: Hs-578T; test: as §4; assay type: functional; how it was run: as §2
[33] = system: UO-31; test: as §6; assay type: functional; how it was run: as §2

Compound: CC1CCCc2c1nc1ncn(N)c(=N)c1c2-c1cccn1C (configuration not stated)
- inhibition of growth at 10 µM [1]: 16.2%
- inhibition of growth at 10 µM [2]: 11.3%
- inhibition of growth at 10 µM [3]: 10.4%
- inhibition of growth at 10 µM [4]: 11.7%
- inhibition of growth at 10 µM [5]: 13.4%
- inhibition of growth at 10 µM [6]: 10.7%
- growth inhibition (GI) [7]: inactive
- inhibition of growth at 10 µM [8]: 17.5%
- inhibition of growth at 10 µM [9]: 12.4%
- growth inhibition (GI) [10]: inactive
- inhibition of growth at 10 µM [11]: 30.1%
- inhibition of growth at 10 µM [12]: 11.6%
- inhibition of growth at 10 µM [13]: 18.3%
- inhibition of growth at 10 µM [14]: 29.2%
- inhibition of growth at 10 µM [15]: 38.6%
- inhibition of growth at 10 µM [16]: 14.6%
- growth inhibition (GI) [17]: inactive
- growth inhibition (GI) [18]: inactive
- inhibition of growth at 10 µM [19]: 7.3%
- growth inhibition (GI) [20]: inactive
- inhibition of growth at 10 µM [21]: 10.5%
- inhibition of growth at 10 µM [22]: 16.9%
- inhibition of growth at 10 µM [23]: 20.4%
- inhibition of growth at 10 µM [24]: 10.7%
- growth inhibition (GI) [25]: inactive

Compound: CC1CCCc2c1nc(NC(=S)NC(=O)c1ccccc1)c(C#N)c2-c1cccn1C (configuration not stated)
- inhibition (INH) [26]: 11%
- inhibition (INH) [27]: 23%
- inhibition of growth at 10 µM [1]: 14.2%
- inhibition of growth at 10 µM [2]: 32%
- inhibition of growth at 10 µM [3]: 22.4%
- inhibition of growth at 10 µM [4]: 19.5%
- inhibition of growth at 10 µM [5]: 20.1%
- inhibition of growth at 10 µM [6]: 38.1%
- inhibition of growth at 10 µM [7]: 32.7%
- inhibition of growth at 10 µM [8]: 40.6%
- inhibition of growth at 10 µM [9]: 38.8%
- inhibition of growth at 10 µM [28]: 27.6%
- inhibition of growth at 10 µM [11]: 27.5%
- inhibition of growth at 10 µM [12]: 35.9%
- inhibition of growth at 10 µM [13]: 33.5%
- inhibition of growth at 10 µM [14]: 31.4%
- inhibition of growth at 10 µM [15]: 36.7%
- inhibition of growth at 10 µM [16]: 22.6%
- inhibition of growth at 10 µM [17]: 31.4%
- inhibition of growth at 10 µM [18]: 31.9%
- inhibition of growth at 10 µM [19]: 51.4%
- inhibition of growth at 10 µM [29]: 29.6%
- inhibition of growth at 10 µM [21]: 12.8%
- inhibition of growth at 10 µM [22]: 24.7%
- inhibition of growth at 10 µM [23]: 28.4%
- inhibition of growth at 10 µM [24]: 31.9%
- inhibition of growth at 10 µM ([25]; U-251, 48 h, read-out: GI): 15.8%

Compound: CC1CCCc2c1nc1[nH]c(=S)n(-c3ccccc3)c(=N)c1c2-c1cccn1C (configuration not stated)
- growth inhibition (GI) [30]: inactive
- inhibition of growth at 10 µM [2]: 23.6%
- inhibition of growth at 10 µM [3]: 21.5%
- growth inhibition (GI) [31]: inactive
- inhibition of growth at 10 µM [5]: 14.1%
- growth inhibition (GI) [32]: inactive
- inhibition of growth at 10 µM [7]: 11.4%
- inhibition of growth at 10 µM [8]: 19.3%
- inhibition of growth at 10 µM [9]: 10.6%
- growth inhibition (GI) [10]: inactive
- inhibition of growth at 10 µM [11]: 15.6%
- growth inhibition (GI) [12]: inactive
- inhibition of growth at 10 µM [13]: 12.1%
- inhibition of growth at 10 µM [14]: 23.8%
- inhibition of growth at 10 µM [15]: 47.6%
- inhibition of growth at 10 µM [16]: 8.6%
- inhibition of growth at 10 µM [17]: 12.3%
- inhibition of growth at 10 µM [18]: 13.8%
- growth inhibition (GI) [33]: inactive
- growth inhibition (GI) [20]: inactive
- inhibition of growth at 10 µM [21]: 16.3%
- inhibition of growth at 10 µM [22]: 18.4%
- inhibition of growth at 10 µM [23]: 12.5%
- growth inhibition (GI) [24]: inactive
- growth inhibition (GI) [25]: inactive
